Assay results from ChEMBL document CHEMBL4400581, “First Example of Catalytic Synthesis of Difurazanohexahydrohexaazapyrenes and in Vitro Study of Their Antitumor Activity” (2019).

How the values were obtained:
[1] = tested on: K562; assay: Cytotoxicity against human K562 cells by MTT assay; format: functional
Outline: (§1)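 Cytotoxicity was measured by MTT assay across a range of concentrations in human tumour lines, with etoposide as the reference drug. Results are expressed as CC50.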

[2] = tested on: HeLa; assay: Cytotoxicity against human HeLa cells by MTT assay; format: functional; outline: as §1
[3] = tested on: U-937; assay: Cytotoxicity against human U937 cells by MTT assay; format: functional; outline: as §1
[4] = tested on: Jurkat; assay: Cytotoxicity against human Jurkat cells by MTT assay; format: functional; outline: as §1
[5] = tested on: U-937; assay: Cell cycle arrest in human U937 cells assessed as accumulation at S phase at 0.2 uM measured after 24 hrs by propidium iodide staining based assay (reference value: 45.88%); format: functional
Outline: (§2)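 U937 cells were exposed to the test agent at 0.2, 0.1, 0.05 or 0.025 μM for 24 h alongside an untreated control. DNA content was measured by propidium iodide staining and flow cytometry, giving the G0/G1, S and G2+M fractions and the hypodiploid pre-G0 (sub-G1) population. Values are means ± SD of three independent experiments, compared with control (p < 0.05, p < 0.01).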

[6] = tested on: U-937; assay: Induction of apoptosis in human U937 cells assessed as live cells at 0.2 uM measured after 24 hrs by Annexin alexa fluor 488/7AAD staining based flow cytometry (reference value: 98.31%); format: functional
[7] = tested on: U-937; assay: Induction of apoptosis in human U937 cells assessed as early apoptotic cells at 0.2 uM measured after 24 hrs by Annexin alexa fluor 488/7AAD staining based flow cytometry (reference value: 1.45%); format: functional
[8] = tested on: U-937; assay: Induction of apoptosis in human U937 cells assessed as early apoptotic cells at 0.1 uM measured after 24 hrs by Annexin alexa fluor 488/7AAD staining based flow cytometry (reference value: 1.45%); format: functional
[9] = tested on: U-937; assay: Induction of apoptosis in human U937 cells assessed as necrotic cells at 0.2 uM measured after 24 hrs by Annexin alexa fluor 488/7AAD staining based flow cytometry (reference value: 0.19%); format: functional
[10] = tested on: U-937; assay: Induction of apoptosis in human U937 cells assessed as necrotic cells at 0.1 uM measured after 24 hrs by Annexin alexa fluor 488/7AAD staining based flow cytometry (reference value: 0.19%); format: functional
[11] = tested on: U-937; assay: Induction of apoptosis in human U937 cells assessed as necrotic cells at 0.05 uM measured after 24 hrs by Annexin alexa fluor 488/7AAD staining based flow cytometry (reference value: 0.19%); format: functional
[12] = tested on: U-937; assay: Induction of apoptosis in human U937 cells assessed as late apoptotic cells at 0.025 uM measured after 24 hrs by Annexin alexa fluor 488/7AAD staining based flow cytometry (reference value: 0.05%); format: functional
[13] = tested on: U-937; assay: Cell cycle arrest in human U937 cells assessed as accumulation at sub-G1 phase at 0.05 uM measured after 24 hrs by propidium iodide staining based assay (reference value: 0.01%); format: functional; outline: as §2
[14] = tested on: U-937; assay: Induction of apoptosis in human U937 cells assessed as late apoptotic cells at 0.05 uM measured after 24 hrs by Annexin alexa fluor 488/7AAD staining based flow cytometry (reference value: 0.05%); format: functional
[15] = tested on: U-937; assay: Cell cycle arrest in human U937 cells assessed as accumulation at super-G2 phase at 0.05 uM measured after 24 hrs by propidium iodide staining based assay (reference value: 0.45%); format: functional
[16] = tested on: U-937; assay: Cell cycle arrest in human U937 cells assessed as accumulation at G2/G1 phase at 0.1 uM measured after 24 hrs by propidium iodide staining based assay (reference value: 1.98%); format: functional
[17] = tested on: U-937; assay: Cell cycle arrest in human U937 cells assessed as accumulation at sub-G1 phase at 0.2 uM measured after 24 hrs by propidium iodide staining based assay (reference value: 0.01%); format: functional; outline: as §2
[18] = tested on: U-937; assay: Induction of apoptosis in human U937 cells measured after 24 hrs by Annexin alexa fluor 488/7AAD staining based flow cytometry; format: functional, cell-based
Outline: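 Treated U937 cells were stained with annexin V Alexa Fluor 488 and 7AAD. Fluorescence intensity was read by flow cytometry, with etoposide run as the reference drug.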

[19] = tested on: U-937; assay: Induction of apoptosis in human U937 cells assessed as late apoptotic cells at 0.1 uM measured after 24 hrs by Annexin alexa fluor 488/7AAD staining based flow cytometry (reference value: 0.05%); format: functional
[20] = tested on: U-937; assay: Induction of apoptosis in human U937 cells assessed as live cells at 0.1 uM measured after 24 hrs by Annexin alexa fluor 488/7AAD staining based flow cytometry (reference value: 98.31%); format: functional
[21] = tested on: U-937; assay: Induction of apoptosis in human U937 cells assessed as necrotic cells at 0.025 uM measured after 24 hrs by Annexin alexa fluor 488/7AAD staining based flow cytometry (reference value: 0.19%); format: functional
[22] = tested on: U-937; assay: Induction of apoptosis in human U937 cells assessed as late apoptotic cells at 0.2 uM measured after 24 hrs by Annexin alexa fluor 488/7AAD staining based flow cytometry (reference value: 0.05%); format: functional
[23] = tested on: U-937; assay: Cell cycle arrest in human U937 cells assessed as accumulation at G1 phase at 0.05 uM measured after 24 hrs by propidium iodide staining based assay (reference value: 41.98%); format: functional; outline: as §2
[24] = tested on: U-937; assay: Cell cycle arrest in human U937 cells assessed as accumulation at super-G2 phase at 0.1 uM measured after 24 hrs by propidium iodide staining based assay (reference value: 0.45%); format: functional
[25] = tested on: U-937; assay: Cell cycle arrest in human U937 cells assessed as accumulation at G2/G1 phase at 0.025 uM measured after 24 hrs by propidium iodide staining based assay (reference value: 1.98%); format: functional
[26] = tested on: U-937; assay: Induction of apoptosis in human U937 cells assessed as early apoptotic cells at 0.025 uM measured after 24 hrs by Annexin alexa fluor 488/7AAD staining based flow cytometry (reference value: 1.45%); format: functional
[27] = tested on: U-937; assay: Cell cycle arrest in human U937 cells assessed as accumulation at S phase at 0.1 uM measured after 24 hrs by propidium iodide staining based assay (reference value: 45.88%); format: functional; outline: as §2
[28] = tested on: U-937; assay: Induction of apoptosis in human U937 cells assessed as early apoptotic cells at 0.05 uM measured after 24 hrs by Annexin alexa fluor 488/7AAD staining based flow cytometry (reference value: 1.45%); format: functional
[29] = tested on: U-937; assay: Induction of apoptosis in human U937 cells assessed as live cells at 0.025 uM measured after 24 hrs by Annexin alexa fluor 488/7AAD staining based flow cytometry (reference value: 98.31%); format: functional
[30] = tested on: U-937; assay: Cell cycle arrest in human U937 cells assessed as accumulation at G2 phase at 0.2 uM measured after 24 hrs by propidium iodide staining based assay (reference value: 10.7%); format: functional; outline: as §2
[31] = tested on: U-937; assay: Cell cycle arrest in human U937 cells assessed as accumulation at sub-G1 phase at 0.1 uM measured after 24 hrs by propidium iodide staining based assay (reference value: 0.01%); format: functional; outline: as §2
[32] = tested on: U-937; assay: Cell cycle arrest in human U937 cells assessed as accumulation at G2/G1 phase at 0.2 uM measured after 24 hrs by propidium iodide staining based assay (reference value: 1.98%); format: functional
[33] = tested on: U-937; assay: Cell cycle arrest in human U937 cells assessed as accumulation at G1 phase at 0.2 uM measured after 24 hrs by propidium iodide staining based assay (reference value: 41.98%); format: functional; outline: as §2
[34] = tested on: U-937; assay: Cell cycle arrest in human U937 cells assessed as accumulation at S phase at 0.05 uM measured after 24 hrs by propidium iodide staining based assay (reference value: 45.88%); format: functional; outline: as §2
[35] = tested on: U-937; assay: Cell cycle arrest in human U937 cells assessed as accumulation at G2 phase at 0.025 uM measured after 24 hrs by propidium iodide staining based assay (reference value: 10.7%); format: functional; outline: as §2
[36] = tested on: U-937; assay: Cell cycle arrest in human U937 cells assessed as accumulation at G2 phase at 0.1 uM measured after 24 hrs by propidium iodide staining based assay (reference value: 10.7%); format: functional; outline: as §2
[37] = tested on: U-937; assay: Cell cycle arrest in human U937 cells assessed as accumulation at super-G2 phase at 0.025 uM measured after 24 hrs by propidium iodide staining based assay (reference value: 0.45%); format: functional
[38] = tested on: U-937; assay: Cell cycle arrest in human U937 cells assessed as accumulation at G1 phase at 0.1 uM measured after 24 hrs by propidium iodide staining based assay (reference value: 41.98%); format: functional; outline: as §2
[39] = tested on: U-937; assay: Cell cycle arrest in human U937 cells assessed as accumulation at G2/G1 phase at 0.05 uM measured after 24 hrs by propidium iodide staining based assay (reference value: 1.98%); format: functional
[40] = tested on: U-937; assay: Cell cycle arrest in human U937 cells assessed as accumulation at sub-G1 phase at 0.025 uM measured after 24 hrs by propidium iodide staining based assay (reference value: 0.01%); format: functional; outline: as §2
[41] = tested on: U-937; assay: Induction of apoptosis in human U937 cells assessed as live cells at 0.05 uM measured after 24 hrs by Annexin alexa fluor 488/7AAD staining based flow cytometry (reference value: 98.31%); format: functional
[42] = tested on: U-937; assay: Cell cycle arrest in human U937 cells assessed as accumulation at G2 phase at 0.05 uM measured after 24 hrs by propidium iodide staining based assay (reference value: 10.7%); format: functional; outline: as §2
[43] = tested on: U-937; assay: Cell cycle arrest in human U937 cells assessed as accumulation at G1 phase at 0.025 uM measured after 24 hrs by propidium iodide staining based assay (reference value: 41.98%); format: functional; outline: as §2
[44] = tested on: U-937; assay: Cell cycle arrest in human U937 cells assessed as accumulation at S phase at 0.025 uM measured after 24 hrs by propidium iodide staining based assay (reference value: 45.88%); format: functional; outline: as §2
[45] = tested on: U-937; assay: Cell cycle arrest in human U937 cells assessed as accumulation at super-G2 phase at 0.2 uM measured after 24 hrs by propidium iodide staining based assay (reference value: 0.45%); format: functional

C1CCC(N2CN3c4nonc4N4CN(C5CCCCC5)CN5c6nonc6N(C2)C3C45)CC1 (centres undefined)
Activity [1]: Dose-dependent effect | CC50 [1]: 590 nM | Activity [2]: Dose-dependent effect | CC50 [2]: 1040 nM | Activity [3]: Dose-dependent effect | CC50 [3]: 540 nM | Activity [4]: Dose-dependent effect | CC50 [4]: 530 nM

C1CC2CC1CC2N1CN2c3nonc3N3CN(C4CC5CCC4C5)CN4c5nonc5N(C1)C2C34 (centres undefined)
Activity [5]: 38.89% | Activity [6]: 23.18% | Activity [7]: 19.35% | Activity [8]: 15.52% | Activity [9]: 4.4% | Activity [10]: 1.31% | Activity [11]: 1.4% | Activity [12]: 16.54% | Activity [13]: 11.01% | Activity [1]: Dose-dependent effect | CC50 [1]: 210 nM | Activity [2]: Dose-dependent effect | CC50 [2]: 320 nM | Activity [14]: 27.01% | Activity [15]: 2.07% | Activity [16]: 1.98% | Activity [17]: 20.66% | Activity [18]: Dose-dependent effect | Activity [19]: 40.93% | Activity [20]: 42.25% | Activity [21]: 1.28% | Activity [22]: 53.07% | Activity [23]: 30.09% | Activity [24]: 0.94% | Activity [25]: 1.98% | Activity [26]: 10.44% | Activity [27]: 32.87% | Activity [28]: 10.94% | Activity [29]: 71.74% | Activity [30]: 3.12% | Activity [31]: 16.73% | Activity [32]: 1.91% | Activity [33]: 17.74% | Activity [3]: Dose-dependent effect | CC50 [3]: 110 nM | Activity [34]: 41.7% | Activity [35]: 4.11% | Activity [36]: 2.83% | Activity [37]: 2.28% | Activity [4]: Dose-dependent effect | CC50 [4]: 160 nM | Activity [38]: 34.01% | Activity [39]: 1.93% | Activity [40]: 6.37% | Activity [41]: 60.65% | Activity [42]: 3.29% | Activity [43]: 35.15% | Activity [44]: 48.65% | Activity [45]: 1.38%

C1CCCC(N2CN3c4nonc4N4CN(C5CCCCCC5)CN5c6nonc6N(C2)C3C45)CC1 (centres undefined)
Activity [1]: Dose-dependent effect | CC50 [1]: 690 nM | Activity [2]: Dose-dependent effect | CC50 [2]: 1210 nM | Activity [3]: Dose-dependent effect | CC50 [3]: 590 nM | Activity [4]: Dose-dependent effect | CC50 [4]: 570 nM

C1CCCC(N2CN3c4nonc4N4CN(C5CCCCCCC5)CN5c6nonc6N(C2)C3C45)CCC1 (centres undefined)
Activity [1]: Dose-dependent effect | CC50 [1]: 740 nM | Activity [2]: Dose-dependent effect | CC50 [2]: 1370 nM | Activity [3]: Dose-dependent effect | CC50 [3]: 580 nM | Activity [4]: Dose-dependent effect | CC50 [4]: 620 nM

C1CC1N1CN2c3nonc3N3CN(C4CC4)CN4c5nonc5N(C1)C2C34 (centres undefined)
Activity [1]: Dose-dependent effect | CC50 [1]: 310 nM | Activity [2]: Dose-dependent effect | CC50 [2]: 420 nM | Activity [3]: Dose-dependent effect | CC50 [3]: 250 nM | Activity [4]: Dose-dependent effect | CC50 [4]: 270 nM

C1CCC(N2CN3c4nonc4N4CN(C5CCCC5)CN5c6nonc6N(C2)C3C45)C1 (centres undefined)
Activity [1]: Dose-dependent effect | CC50 [1]: 640 nM | Activity [2]: Dose-dependent effect | CC50 [2]: 980 nM | Activity [3]: Dose-dependent effect | CC50 [3]: 570 nM | Activity [4]: Dose-dependent effect | CC50 [4]: 510 nM
